Source: PubChem (several laboratories)
This excerpt belongs to a sample that is enriched for hits.
HSF1 inh – HSF1 inhibition | NIH3T3-HGL HSE-luciferase, MG132-induced, luminescence 8 h; stronger effect = lower value | activity change, negative = inhibition, % at 7.5 µM (by protocol) | 300,000 compounds, 0.77% hits;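 active = more than half of replicate wells show activity change below -50%, luminescence cut by over half; inconclusive = some wells, but at most half, below -50%; inactive = no replicate well below -50%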;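 note: luciferase reports HSF-1 transcriptional activity via heat shock element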
Lmaj promast – Leishmania major promastigote growth inhibition; inhibition, % at 10 µM; Leishmania major promastigotes, resazurin fluorescence viability; 200,000 compounds, 9% hits; in the data active = inhibition above about 50%;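 note: promastigotes grown with compound for 44 hours at 28 °C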
HSF1 activator – increases HSF-1 driven luciferase reporter signal; NIH3T3-HGL HSF-1 luciferase reporter, MG132, 8 h; 100% = twice DMSO control signal; activation, % at 9 µM; 300,000 compounds, 1.7% hits;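 active = mean replicate activation of at least 50% with a set share of replicates each reaching 50%; inconclusive = only one of those two conditions met; inactive = mean below 50% and too few replicates reaching it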
T cruzi inh – blocks replication of Trypanosoma cruzi. 300,000 compounds, 1.4% hits. T. cruzi beta-gal in NIH3T3, luminescence, 90 h. inhibition, % (concentration not given with the values). AID 1885;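 active = mean inhibition across valid replicates above about 55%, limit read from the data; inconclusive = mean below that limit but half or more replicates reach it; inactive = mean below it, under half of replicates reach it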;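 note: signal also drops with host cell toxicity which is not excluded here; higher percent means less beta-gal luminescence so fewer parasites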
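Incubation – ≥90 h infection period, 3 h prior cell attachment · System – NIH/3T3 fibroblasts plus reporter T. cruzi · Doses – compound pinned at 50 nL/well, DMSO · Read-out basis – percent inhibition of parasite-derived β-gal signal · Signal – luminescent β-galactosidase signal after 60 min lysis · Also added – 5000 T. cruzi trypomastigotes/well · Medium – Low-serum DMEM with 2% FBS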
Hsp70 act – Hsp70 transcriptional activation, primary screen; HeLa Hsp70 promoter luciferase reporter, luminescence; scaled: vehicle 0, proteasome-inhibitor control 100%; activation, % at 10 µM; 200,000 compounds, 0.04% hits; AID 1203;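 active = activation above the mean across all tested compounds plus 3 SD, cutoff set per campaign, cut at about 5.5% in these data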
A number is an active result; 0 = inactive; ? = inconclusive; - = no result given.

SMILES	HSF1 inh	Lmaj promast	HSF1 activator	T cruzi inh	Hsp70 act
C=CCN=c1scc(-c2ccc3c(c2)NC(=O)CO3)n1/N=C(\C)c1ccccn1	-	57	-	-	0
Cc1ccc2nc(N(CCCN(C)C)C(=O)c3ccc(Br)s3)sc2c1	0	0	0	61.7	0
C/C(Cn1nnc([N+](=O)[O-])n1)=N\NC(=O)c1ccc(O)cc1	0	-	0	0	-
CC(/C=N/NC(=O)c1ccccc1C)=C\c1ccccc1	0	-	0	0	-
Cc1ccc(C2=NN(S(C)(=O)=O)C(c3ccc4c(c3)OCO4)C2)cc1 (stereo not given)	0	0	80	0	0
Cc1cccc(C)c1N1CCN(c2ccc3nnc(C(F)(F)F)n3n2)CC1	0	59.8	129.3	0	0
CC1(c2ccccc2)NC(=O)N(CC(=O)N2CCN(S(=O)(=O)c3cccs3)CC2)C1=O (stereo not given)	0	-	0	0	-
Nn1c(-c2cccc(Br)c2)n[nH]c1=S	-54	0	0	0	0
CN1C2C=C(N(CCc3c[nH]c4ccccc34)C(=O)c3ccc(Cl)cc3)CC1CC2 (stereo not given)	0	101	0	0	0
CCOc1ccc2c(C)nc(NC3=NC(C)(C)C=C(C)N3)nc2c1	0	101	0	0	0
CC(C)(C)C1CCc2sc(C(=O)NNC(=O)CCl)cc2C1 (stereo not given)	0	0	0	67.2	0
CCc1nnc(NC(=O)C2Cc3ccccc3CN2S(=O)(=O)CC)s1 (stereo not given)	0	0	0	0	0
COc1ccc(CNC(=O)c2ccc(N3CCOCC3)c([N+](=O)[O-])c2)cc1	0	0	0	0	0
CN(C)CCCN(C(=O)c1ccco1)c1nc2cc3c(cc2s1)OCO3	0	-	0	56.7	-
CCCOc1ccccc1C1CC(=O)Nc2cc3c(cc21)OCCO3 (stereo not given)	0	98.3	0	0	0
O=C(Nc1ccc(Br)cc1)C1CCN(C(=O)c2ccco2)CC1	0	-	0	0	-
O=C(CN1CCC(N2CCCCC2)CC1)N1CCCc2ccccc21	0	63.5	0	0	0
Cc1cc(C)c(NC(=O)C2c3ccccc3Oc3ccccc32)c(C)c1	0	0	0	0	0
CCOC(=O)c1c(S(=O)(=O)NCC(=O)N2CCN(c3ccc(OC)cc3)CC2)c(C)n(C)c1C	0	-	0	0	-
Cc1ccc2[nH]c(=O)c(CN(CC3CCCO3)C(=S)Nc3ccccc3)cc2c1 (stereo not given)	0	54	0	0	0
COc1ccc(NC(=S)N2CCCC2)c(OC)c1	0	0	0	0	0
CC(=O)N(C)c1ccc(OCC(O)CN(c2ccccc2C)S(=O)(=O)c2ccc(C)cc2)cc1 (stereo not given)	0	-	0	0	-
O=C(Nc1nc2ccccc2[nH]1)c1ccc(OC(F)F)cc1	0	-	68.2	0	-
Cc1ccc(-c2cc(N)n(Cc3ccc(Cl)cc3)n2)cc1	0	87	0	0	0
COc1ccc(-c2csc(NCCc3nc4cc(C(=O)NCCCO)ccc4n3Cc3ccc(C)cc3)n2)cc1	0	-	0	0	-
SMILES	HSF1 inh	Lmaj promast	HSF1 activator	T cruzi inh	Hsp70 act
CCOCCCNCc1cccc(OC)c1	0	82	0	0	0
COc1cccc(-n2c(CN3CCN(Cc4ccccc4)CC3)nc3ccc([N+](=O)[O-])cc3c2=O)c1	0	76	0	0	0
COc1cc(CCN2C(=O)c3cccc4cccc(c34)C2=O)c(S(=O)(=O)N2CCCCCC2)cc1OC	0	0	0	57.7	0
Cc1cc2c(n1-c1ccc(C(=O)O)cc1)CCCCC2	0	-	0	0	-
COc1ccc(CC(=O)Nc2nc3ccccc3[nH]2)cc1	0	-	0	0	-
CCOC(=O)Cc1cc(=O)n2[nH]cc(-c3cccc(Br)c3)c2n1	0	0	0	0	0
Cc1c(CCOC(=O)CC23CC4CC(CC(C4)C2)C3)sc[n+]1Cc1ccccc1	0	100.3	0	0	0
COc1ccc(NC(=O)c2cccs2)cc1NC(=O)c1ccco1	0	52	0	0	0
CCC(Oc1ccccc1)C(=O)Nc1nc2ccccc2[nH]1 (stereo not given)	0	99.6	0	0	0
c1ccc(Cc2noc(CN3CCCN(C4Cc5ccccc5C4)CC3)n2)cc1	0	92	0	0	0
CS(=O)(=O)c1cccc(C(=O)Nc2ccc(-c3nc4ccccc4[nH]3)cc2)c1	0	-	0	0	-
COc1ccc(N2CCN(C(=O)c3ccc(Br)o3)CC2)cc1	0	-	0	0	-
Cc1cccnc1NC(=O)c1csnn1	0	-	0	0	-
c1ccc(Cc2noc(CN3CCC(CN4CCOCC4)CC3)n2)cc1	0	0	0	0	0
CCc1cccc(CC)c1NC(=S)NCc1ccc2c(c1)OCO2	0	59.5	0	0	0
COC(=O)C1=C(C)NC(=O)CC1c1cc2c(cc1Br)OCO2 (stereo not given)	0	0	0	0	0
Cc1ccc(C(=O)NNc2cc(N3CCCC3)nc(N3CCCC3)n2)cc1	0	100.4	0	81.4	0
Cc1ccc(OCC(=O)NNC(=O)C2CCCO2)c(C)c1 (stereo not given)	0	0	0	0	0
O=c1c(Cl)c(NCc2ccc(F)cc2)cnn1C12CC3CC(CC(C3)C1)C2	0	72.5	0	0	0
COc1ccc(NC(=O)[C@@H](NC(N)=O)C(C)C)cc1Cl	0	0	0	0	0
CCOc1ccc(NS(=O)(=O)c2csc(C(N)=O)c2)cc1	0	-	0	0	-
Cc1cc2c3c(c1)C1(C(=O)N3C(C)(C)CC2C)C(C#N)=C(N)Oc2cc(O)ccc21 (stereo not given)	0	100	67	66	0
CCOC(=O)c1ccc(NC(=O)C2CC3CCC2C3)cc1 (stereo not given)	0	-	63.9	0	-
CC(C)c1[nH]nc2c1C(C1C=CCCC1)C(C#N)=C(N)O2 (stereo not given)	0	-	0	0	-
CCN(CC(=O)Nc1c(F)cccc1F)C(=O)Cc1ccc2c(c1)CCC2	0	-	0	0	-
SMILES	HSF1 inh	Lmaj promast	HSF1 activator	T cruzi inh	Hsp70 act
O=C(O)c1ccc(Cl)c(S(=O)(=O)Nc2ccc(OCc3ccccc3)cc2)c1	0	-	0	0	-
CCCOc1ccc(NC(N)=O)cc1OCCC	-68	0	0	0	0
COc1c(C)cc(C(=O)C2CCCN(Cc3ccc(Oc4ncccn4)cc3)C2)cc1C (stereo not given)	0	82	0	0	0
CC(=O)Nc1ccc(Nc2cc(C)nc3c(-c4ccc(Cl)cc4)c(C)nn23)cc1	0	93	0	0	0
CC(CCc1ccccc1)NC(=O)CNC(=S)N(Cc1cccs1)C1CCCC1 (stereo not given)	0	51	0	0	0
CC(=O)C1=C(O)C(=O)N(c2nccs2)C1c1ccccc1 (stereo not given)	0	0	60	0	0
C/C(=N\NC(=O)C(N)=O)c1cccc([N+](=O)[O-])c1	0	0	0	0	0
O=C(c1ccccc1)N1CCN(c2ccc([N+](=O)[O-])c(NCc3cccnc3)c2)CC1	0	0	0	0	0
O=C(Nc1ccc(S(=O)(=O)NCC2CCCO2)cc1)c1cnccn1 (stereo not given)	0	0	0	0	0
Cc1cccc(OCCCN2CCCCCC2)c1	0	98	0	0	0
O=C(N/N=C/c1ccc2c(c1)OCO2)c1ccccn1	0	0	0	0	0
